Measured values gathered from unrelated publications.
Each line is one published result; the experiments were not run side by side.
RET V804L: Proto-oncogene tyrosine-protein kinase receptor Ret (RET, Homo sapiens, UniProt P07949, V804L)
RET V804M: Proto-oncogene tyrosine-protein kinase receptor Ret (RET, Homo sapiens, UniProt P07949, V804M)
RET M918T: Proto-oncogene tyrosine-protein kinase receptor Ret (RET, Homo sapiens, UniProt P07949, M918T)

SMILES	target	observed	technique	tested at	remaining binding [%]
CN(CCCC(F)(F)F)c1nccc(-c2cnn3ncccc23)n1	RET V804L	binding		1 µM	100
Cc1cnc(Nc2ccc(C(=O)N3CCC(N4CCCC4)CC3)cc2)nc1-c1cc2ccccc2s1	RET V804M	binding	competition with immobilised ligand	1 µM	25
CO[C@@H](C)c1c(Nc2ccc([C@H](N(C)C(=O)C3CCS(=O)(=O)CC3)C(F)(F)F)cc2)cnc2cc(Cl)nn12	RET V804M	cell-free assay	competition with immobilised ligand	1 µM	94
O=C(c1ccc(Nc2ncc(Cl)c(-c3cc4ccccc4s3)n2)cc1)N1CCC(N2CCCC2)CC1	RET V804M	binding	competition with immobilised ligand	1 µM	37
COc1cnc(Nc2cccc(S(N)(=O)=O)c2)nc1N1CCN(c2ccccc2)C(=O)C1	RET M918T	binding	competition with immobilised ligand	1 µM	100
O=C(Nc1ccc(Oc2ccc(F)cc2)cc1)N1CCc2ncccc2[C@H]1c1ccc(F)cc1	RET M918T	cell-free assay	competition with immobilised ligand	1 µM	100
F[C@@H]1CCN(c2nccc(-c3cnn4ncccc34)n2)C1	RET V804L	binding		1 µM	100
FC(F)(F)c1ccc2c(c1)nc(-c1cccnc1)n2C1CC1	RET V804L	cell-free assay	competition with immobilised ligand	1 µM	81
C=CC(=O)N1CCC(C(=O)NCC(=O)N2CCN(c3nc(-c4cnc(N)nc4C(F)F)nc(N4CCOCC4)n3)CC2)CC1	RET V804M	binding	competition with immobilised ligand	1 µM	100
CN(C)c1nccc(-c2cnn3ncccc23)n1	RET V804L	binding		1 µM	99
Cc1noc([C@H]2C[C@@H](c3ccc(C(F)(F)F)cc3)CN(C(=O)N3CCS(=O)(=O)C3)C2)n1	RET V804L	cell-free assay	competition with immobilised ligand	1 µM	100
Nc1ncc2c(n1)-c1c([nH]c3ccc(C#CC4CC4)cc13)CCCC2	RET M918T	binding	competition with immobilised ligand	1 µM	100
COc1ncc2cc3ccccc3nc2c1C#N	Proto-oncogene tyrosine-protein kinase receptor Ret (RET, Homo sapiens, UniProt P07949)	cell-free assay	competition with immobilised ligand	5 µM	96
N[C@H]1CCN(c2nccc(-c3cnn4ncccc34)n2)C1	RET V804M	binding		1 µM	100
CNC(=O)[C@@H]1CC[C@@H](n2c(-c3ccc4cnccc4c3)nc3ccc(C(=O)NCc4cccc(C(N)=O)c4)cc32)C1	RET M918T	binding	competition with immobilised ligand	1 µM	98
O=C(NCCCN1CCOCC1)c1ccc(Nc2nccc(-c3cc4ccccc4s3)n2)cc1	RET M918T	binding	competition with immobilised ligand	1 µM	93
COc1cc(-c2cn(C3CCc4c(F)cccc4N(CC(F)(F)F)C3=O)nn2)ccc1-n1cnc(C)c1 (centres unmarked)	RET M918T	cell-free assay	competition with immobilised ligand	1 µM	100
COc1ccnn2ncc(-c3ccnc(N(C)C)n3)c12	RET V804M	binding		1 µM	100
COc1cc(-c2cn(C3CCc4ccccc4N(CC(F)(F)F)C3=O)nn2)ccc1-n1ccc(C)n1 (centres unmarked)	RET V804M	cell-free assay	competition with immobilised ligand	1 µM	100
O=C(NCC1CCOCC1)c1n[nH]cc1NC(=O)c1c(F)cccc1F	RET V804L	binding	competition with immobilised ligand	1 µM	100
